# Test results: PMC3577957 (Insect biochemistry and molecular biology, 2012)
# Marks after values point to notes of the source that are not given here.
# Key:
# Hv-mEH1 [1] = biological target: T1, Hv-mEH1 (Chloridea virescens, UniProt L7R9X8); experiment: Partition assay with radiolabeled general epoxide substrates, Hv-mEH1; type: biochemical, Heliothis virescens; settings: 100 mM sodium phosphate, pH 8.0, 50 μM substrate, 1% ethanol, 0.1 mg ml^−1 BSA, 30°C; corrected for background hydrolysis
# In short: (§1)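 Microsomal enzyme came from baculovirus-infected High Five cells (MOI 0.5, 65 h p.i., Triton X-100 extract, 163,000 xg supernatant). Partition assay used tritium-labeled cis-stilbene oxide, trans-stilbene oxide or t-DPPO. Enzyme amount was set so at most 15% of substrate was hydrolyzed. Assays were run in triplicate and repeated at least three times. Results are mean ± standard deviation.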
# MsJHEH [2] = biological target: T2, MsJHEH (Manduca sexta, UniProt Q25489); experiment: Partition assay with radiolabeled general epoxide substrates, MsJHEH; type: biochemical; settings: 100 mM sodium phosphate, pH 8.0, 50 μM substrate, 1% ethanol, 0.1 mg ml^−1 BSA, 30°C; corrected for background hydrolysis
# T2 sequence (Q25489 1-462): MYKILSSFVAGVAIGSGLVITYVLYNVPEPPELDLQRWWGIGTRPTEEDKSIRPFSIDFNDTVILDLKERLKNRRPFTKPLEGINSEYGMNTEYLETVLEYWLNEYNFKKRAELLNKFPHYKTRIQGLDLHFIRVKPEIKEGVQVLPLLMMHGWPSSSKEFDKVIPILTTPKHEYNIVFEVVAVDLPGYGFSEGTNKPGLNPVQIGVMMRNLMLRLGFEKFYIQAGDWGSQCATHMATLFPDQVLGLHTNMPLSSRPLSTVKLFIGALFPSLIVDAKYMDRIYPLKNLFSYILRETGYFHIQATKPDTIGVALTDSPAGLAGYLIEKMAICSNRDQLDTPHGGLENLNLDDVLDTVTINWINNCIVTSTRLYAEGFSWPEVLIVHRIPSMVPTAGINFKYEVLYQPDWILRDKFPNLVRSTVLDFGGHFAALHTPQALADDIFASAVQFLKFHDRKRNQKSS
# In short: as §1
# Hv-mEH1 [3] = biological target: T1, Hv-mEH1; experiment: Fluorescent substrate assay, Hv-mEH1; type: biochemical, Heliothis virescens; settings: 50 mM Tris-HCl, pH 8.0, 5 μM substrate (25 μM for CMNGC), 100 μM OTFP, 1% DMSO, 0.1 mg ml^−1 BSA, 30°C
# In short: (§2)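 Enzyme was microsomal fraction from High Five cells infected with recombinant baculovirus (MOI 0.5, 27°C, 65 h p.i.), solubilized with 0.5% Triton X-100, and taken as the 163,000 xg supernatant. Enzyme was preincubated 5 min with OTFP before α-cyanoester/carbonate epoxide substrate was added. Fluorescence (ex 330/em 465 nm) was read every 30 s for 10 min. Aldehyde product was quantified against a 6-methoxy-2-naphthaldehyde standard curve. No-OTFP controls measured ester hydrolysis. Quadruplicate wells, ≥3 plates.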
# [4] = biological target: T3, hmEH (human microsomal EH, EPHX1) (Homo sapiens, UniProt P07099); experiment: Fluorescent substrate assay, hmEH; type: biochemical; settings: 50 mM Tris-HCl, pH 8.0, 5 μM substrate, 100 μM OTFP, 1% DMSO, 0.1 mg ml^−1 BSA, 30°C
# T3 sequence (P07099 1-455): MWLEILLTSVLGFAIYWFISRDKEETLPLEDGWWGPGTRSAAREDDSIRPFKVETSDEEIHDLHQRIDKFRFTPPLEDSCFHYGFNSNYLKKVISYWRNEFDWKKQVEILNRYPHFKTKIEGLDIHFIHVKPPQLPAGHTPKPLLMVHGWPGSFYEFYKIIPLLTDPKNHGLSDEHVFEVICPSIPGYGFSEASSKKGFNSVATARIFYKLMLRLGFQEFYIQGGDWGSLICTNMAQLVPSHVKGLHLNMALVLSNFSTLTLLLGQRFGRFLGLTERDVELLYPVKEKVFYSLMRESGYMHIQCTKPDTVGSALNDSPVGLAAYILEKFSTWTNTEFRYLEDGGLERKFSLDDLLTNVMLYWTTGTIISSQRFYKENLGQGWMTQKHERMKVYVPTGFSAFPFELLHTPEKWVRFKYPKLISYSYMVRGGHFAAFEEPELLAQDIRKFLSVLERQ
# MsJHEH [5] = biological target: T2, MsJHEH; experiment: Fluorescent substrate assay, MsJHEH; type: biochemical; settings: 50 mM Tris-HCl, pH 8.0, 5 μM substrate (25 μM for CMNGC), 100 μM OTFP, 1% DMSO, 0.1 mg ml^−1 BSA, 30°C
# In short: as §2
# [6] = biological target: T3, hmEH (human microsomal EH, EPHX1); settings: 25 μM CMNGC; ref Morisseau et al., 2011; cited from earlier work
# Bommo-JHEH = settings: ref Zhang et al., 2005; cited from earlier work
# MsJHEH [7] = biological target: T2, MsJHEH; settings: cited from earlier work
# Hv-mEH1 [8] = biological target: T1, Hv-mEH1; experiment: JH III partition assay and kinetic constant determination, Hv-mEH1; type: biochemical, Heliothis virescens
# In short: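 Recombinant enzyme expressed in baculovirus-infected High Five cells (MOI 0.5, 27°C, harvested 65 h p.i.). Used the Triton X-100-solubilized microsomal supernatant. Tritiated JH III partition assay at eight concentrations (96 to 11,190 nM), with 1% ethanol and 0.1 mg ml−1 BSA. Ran 5 to 30 min with ≤15% hydrolysis, non-enzymatic background subtracted. KM/Vmax fitted by enzyme kinetics, triplicate, repeated three times.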
structure (smiles),measurement,setting,value
"c1ccc([C@H]2O[C@H]2c2ccccc2)cc1 [c-SO, cis-stilbene oxide]",Specific Activity Hv-mEH1,Hv-mEH1 [1],45.8 ± 7.0 nmol/min/mg
same,Specific Activity MsJHEH,MsJHEH [2],3.7 ± 0.5 nmol/min/mg
"CC[C@@H]1O[C@H]1COC(=O)OC(C#N)c1ccc2cc(OC)ccc2c1 (relative stereo) [MNPEC, cyano-(6-methoxy-naphthalen-2-yl)-methyl trans-((3-ethyl-oxiran-2-yl)methyl) carbonate]",Specific Activity Hv-mEH1 with fluorescent substrates,Hv-mEH1 [3],122 ± 11 nmol/min/mg
same,Specific Activity hmEH with fluorescent substrates,[4],< 1.0 nmol/min/mg
same,Specific Activity MsJHEH with fluorescent substrates,MsJHEH [5],0.8 ± 0.1 nmol/min/mg
"c1ccc([C@@H]2O[C@H]2c2ccccc2)cc1 (relative stereo) [t-SO, trans-stilbene oxide]",Specific Activity Hv-mEH1,Hv-mEH1 [1],0.3 ± 0.01 nmol/min/mg
same,Specific Activity MsJHEH,MsJHEH [2],2.1 ± 0.3 nmol/min/mg
"COc1ccc2cc(C(C#N)OC(=O)OC[C@@H]3O[C@H]3c3ccccc3)ccc2c1 (relative stereo) [MNPC, cyano(6-methoxy-naphthalen-2-yl)methyl trans-[(3-phenyloxiran-2-yl)methyl] carbonate]",Specific Activity Hv-mEH1 with fluorescent substrates,Hv-mEH1 [3],816 ± 140 nmol/min/mg
same,Specific Activity hmEH with fluorescent substrates,[4],< 1.0 nmol/min/mg
same,Specific Activity MsJHEH with fluorescent substrates,MsJHEH [5],29 ± 18 nmol/min/mg
"CCC[C@@H]1O[C@H]1CC(=O)OC(C#N)c1ccc2cc(OC)ccc2c1 (relative stereo) [MNHE, cyano(2-methoxynaphthalen-6-yl)methyl trans-2-(3-propyloxiran-2-yl)acetate]",Specific Activity Hv-mEH1 with fluorescent substrates,Hv-mEH1 [3],"1,180 ± 8 nmol min^−1 mg^−1"
same,Specific Activity hmEH with fluorescent substrates,[4],< 1.0 nmol/min/mg
same,Specific Activity MsJHEH with fluorescent substrates,MsJHEH [5],38 ± 3 nmol/min/mg
"COc1ccc2cc(C(C#N)OC(=O)OCC3CO3)ccc2c1 (stereo not drawn) [CMNGC, cyano(6-methoxy-naphthalen-2-yl)methyl oxiran-2-ylmethyl carbonate]",Specific Activity Hv-mEH1 with fluorescent substrates,Hv-mEH1 [3],0.03 ± 0.001 nmol/min/mg
same,Specific Activity MsJHEH with fluorescent substrates,MsJHEH [5],3.3 ± 0.2 nmol/min/mg
same,Specific Activity hmEH with CMNGC,[6],25 ± 2 ^b nmol min^−1 mg^−1
"COc1ccc2cc(C(C#N)OC(=O)C[C@@H]3O[C@H]3c3ccccc3)ccc2c1 (relative stereo) [MNPE, cyano(2-methoxynaphthalen-6-yl)methyl trans-(2-(3-phenyloxiran-2-yl))acetate]",Specific Activity Hv-mEH1 with fluorescent substrates,Hv-mEH1 [3],138 ± 9 nmol/min/mg
same,Specific Activity hmEH with fluorescent substrates,[4],< 1.0 nmol/min/mg
same,Specific Activity MsJHEH with fluorescent substrates,MsJHEH [5],8.9 ± 0.4 nmol/min/mg
"COc1ccc2cc(C(C#N)OC(=O)OCC3OC3(C)C)ccc2c1 (stereo not drawn) [MNiPC, cyano-(6-methoxy-naphthalen-2-yl)-methyl 3,3-dimethyl-oxiranylmethyl carbonate]",Specific Activity Hv-mEH1 with fluorescent substrates,Hv-mEH1 [3],3.7 ± 1.1 nmol/min/mg
same,Specific Activity hmEH with fluorescent substrates,[4],< 1.0 nmol/min/mg
same,Specific Activity MsJHEH with fluorescent substrates,MsJHEH [5],1.3 ± 0.5 nmol/min/mg
"c1ccc(CC2OC2c2ccccc2)cc1 (stereo not drawn) [t-DPPO, trans-diphenylpropene oxide]",Specific Activity Hv-mEH1,Hv-mEH1 [1],0.1 ± 0.04 nmol/min/mg
same,Specific Activity MsJHEH,MsJHEH [2],18.3 ± 4.0 nmol/min/mg
"COC(=O)/C=C(\C)CC/C=C(\C)CC[C@H]1OC1(C)C [JH III, juvenile hormone (JH) III]",specificity constant of Bommo-JHEH for JH III,Bommo-JHEH,77000 M⁻¹ s⁻¹
same,Vmax of MsJHEH for JH III,"MsJHEH [7]; ref Severson et al., 2002",59 nmol/min/mg
same,specificity constant of MsJHEH for JH III,"MsJHEH [7]; ref Touhara and Prestwich, 1993",290000 M⁻¹ s⁻¹
same,specificity constant (kcat/KM ratio) of Hv-mEH1 for JH III,Hv-mEH1 [8],630 M⁻¹ s⁻¹
same,Vmax of Hv-mEH1 for JH III,"Hv-mEH1 [8]; 100 mM sodium phosphate, pH 8.0, 30°C, JH III diol formed",1.7 ± 0.1 nmol/min/mg
same,kcat of Hv-mEH1 for JH III,Hv-mEH1 [8]; calculated using estimated molecular mass of 53.1 kDa,0.002 s⁻¹
